Converted amounts (≈) assume the structure as drawn.
Tests used:
[1] = tested on: Pseudomonas aeruginosa; assay: Antibacterial activity against multidrug/extremely drug-resistant/colistin-susceptible Pseudomonas aeruginosa isolate 259-96918; assay type: functional
[2] = tested on: Pseudomonas aeruginosa; assay: Antibacterial activity against pandrug-resistant Pseudomonas aeruginosa isolate 91433; assay type: functional
[3] = tested on: Pseudomonas aeruginosa; assay: Antibacterial activity against multidrug-resistant/tobramycin-susceptible Pseudomonas aeruginosa isolate 85322; assay type: functional
[4] = tested on: Pseudomonas aeruginosa; assay: Antibacterial activity against multidrug-resistant/tobramycin-susceptible Pseudomonas aeruginosa isolate 83182; assay type: functional
[5] = tested on: Pseudomonas aeruginosa; assay: Antibacterial activity against multidrug-resistant/tobramycin-susceptible Pseudomonas aeruginosa isolate 86052; assay type: functional
[6] = tested on: Pseudomonas aeruginosa; assay: Antibacterial activity against Pseudomonas aeruginosa PAO1; assay type: functional
[7] = tested on: Staphylococcus aureus; assay: Antibacterial activity against Staphylococcus aureus ATCC 29213 after 24 hrs by microtitre broth dilution method; assay type: functional; conditions: ATCC 29213, 24 h
[8] = tested on: Pseudomonas aeruginosa; assay: Antibacterial activity against pandrug-resistant Pseudomonas aeruginosa isolate 101243; assay type: functional
[9] = Selectivity ratio of MIC for Pseudomonas aeruginosa PAO1 to MIC for Pseudomonas aeruginosa PAO750; assay type: functional
How it was run: (§1)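 MICs were measured in PAO1 and in PAO750. PAO750 is a PAO1 derivative lacking the MexAB-OprM, MexCD-OprJ, MexEF-OprN, MexJK and MexXY efflux pumps and the outer membrane protein OpmH.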

[10] = tested on: Enterococcus faecium; assay: Antibacterial activity against Enterococcus faecium ATCC 27270 after 24 hrs by microtitre broth dilution method; assay type: functional; conditions: ATCC 27270, 24 h
[11] = tested on: Pseudomonas aeruginosa; assay: Antibacterial activity against multidrug-resistant/tobramycin-susceptible Pseudomonas aeruginosa isolate 86053; assay type: functional
[12] = tested on: Pseudomonas aeruginosa; assay: Antibacterial activity against multidrug-resistant/tobramycin-susceptible Pseudomonas aeruginosa isolate 108590; assay type: functional
[13] = tested on: Stenotrophomonas maltophilia; assay: Antibacterial activity against Stenotrophomonas maltophilia isolate CAN-ICU 62584 after 24 hrs by microtitre broth dilution method; assay type: functional; conditions: isolate CAN-ICU 62584, 24 h
[14] = tested on: Pseudomonas aeruginosa; assay: Antibacterial activity against multidrug/extremely drug-resistant/colistin-susceptible Pseudomonas aeruginosa isolate 101885; assay type: functional
[15] = tested on: Escherichia coli; assay: Antibacterial activity against gentamicin/tobramycin/ciprofloxacin-resistant Escherichia coli isolate CANWARD-2011 97615 harboring AAC3-2A after 24 hrs by microtitre broth dilution method; assay type: functional; conditions: isolate CANWARD-2011 97615, 24 h
[16] = tested on: Pseudomonas aeruginosa; assay: Antibacterial activity against gentamicin-resistant Pseudomonas aeruginosa isolate CAN-ICU 62308 after 24 hrs by microtitre broth dilution method; assay type: functional; conditions: isolate CAN-ICU 62308, 24 h
[17] = tested on: Acinetobacter baumannii; assay: Antibacterial activity against Acinetobacter baumannii isolate CAN-ICU 63169 after 24 hrs by microtitre broth dilution method; assay type: functional; conditions: isolate CAN-ICU 63169, 24 h
[18] = tested on: Pseudomonas aeruginosa; assay: Ratio of MIC for Pseudomonas aeruginosa PAO1 after 25 serial passages to MIC for Pseudomonas aeruginosa PAO1 prior to 25 serial passages; assay type: functional
How it was run: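 P. aeruginosa PAO1 exposed to sub-inhibitory (0.5 x MIC) drug over successive subcultures as a resistance-selection procedure. MIC compared after versus before passaging.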

[19] = tested on: Escherichia coli; assay: Antibacterial activity against Escherichia coli ATCC 25922 after 24 hrs by microtitre broth dilution method; assay type: functional; conditions: ATCC 25922, 24 h
[20] = tested on: Staphylococcus aureus; assay: Antibacterial activity against methicillin-resistant Staphylococcus aureus ATCC 33592 after 24 hrs by microtitre broth dilution method; assay type: functional; conditions: ATCC 33592, 24 h
[21] = tested on: Pseudomonas aeruginosa; assay: Antibacterial activity against multidrug/extremely drug-resistant/colistin-susceptible Pseudomonas aeruginosa isolate 100036; assay type: functional
[22] = Inhibition of Pseudomonas aeruginosa DNA gyrase A assessed as inhibition of DNA supercoiling using PBR322 DNA as substrate after 30 mins by SYBR Gold staining based agarose gel electrophoresis
[23] = tested on: Escherichia coli; assay: Antibacterial activity against amikacin-resistant Escherichia coli isolate CAN-ICU 63074 after 24 hrs by microtitre broth dilution method; assay type: functional; conditions: isolate CAN-ICU 63074, 24 h
[24] = tested on: Pseudomonas aeruginosa; assay: Antibacterial activity against extremely drug-resistant Pseudomonas aeruginosa isolate 104354 infected in Galleria mellonella assessed as larvae survival at 50 mg/kg administered as single dose measured after 24 hrs (reference value: 27 %); assay type: functional; conditions: isolate 104354, 24 h
How it was run: (§2)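 Galleria mellonella larvae were infected with 10^6 CFU of XDR P. aeruginosa #104354, resistant to all antipseudomonal classes except colistin. A single injected drug dose was given 2 h post-infection: 50 mg/kg with survival read at 24 h, or 75 mg/kg with survival read at 96 h. Controls were infected untreated larvae and PBS-injected larvae. Two independent experiments of 15 larvae each (n = 30).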

[25] = tested on: Pseudomonas aeruginosa; assay: Antibacterial activity against multidrug/extremely drug-resistant/colistin-susceptible Pseudomonas aeruginosa isolate 264-104354; assay type: functional
[26] = tested on: Pseudomonas aeruginosa; assay: Antibacterial activity against multidrug/extremely drug-resistant/colistin-susceptible Pseudomonas aeruginosa isolate 262-101856; assay type: functional
[27] = tested on: Pseudomonas aeruginosa; assay: Antibacterial activity against extremely drug-resistant Pseudomonas aeruginosa isolate 104354 infected in Galleria mellonella assessed as larvae survival at 75 mg/kg administered as single dose measured after 96 hrs; assay type: functional; conditions: isolate 104354, 96 h; how it was run: as §2
[28] = tested on: Pseudomonas aeruginosa; assay: Antibacterial activity against gentamicin/tobramycin-resistant Pseudomonas aeruginosa isolate CANWARD-2011 96846 after 24 hrs by microtitre broth dilution method; assay type: functional; conditions: isolate CANWARD-2011 96846, 24 h
[29] = tested on: Pseudomonas aeruginosa; assay: Antibacterial activity against multidrug-resistant/tobramycin-susceptible Pseudomonas aeruginosa isolate 86079; assay type: functional
[30] = tested on: Pseudomonas aeruginosa; assay: Antibacterial activity against multidrug/extremely drug-resistant/colistin-susceptible Pseudomonas aeruginosa isolate 260-97103; assay type: functional
[31] = tested on: Pseudomonas aeruginosa; assay: Antibacterial activity against multidrug-resistant/tobramycin-susceptible Pseudomonas aeruginosa isolate 84745; assay type: functional
[32] = tested on: Pseudomonas aeruginosa; assay: Antibacterial activity against Pseudomonas aeruginosa ATCC 27853 after 24 hrs by microtitre broth dilution method; assay type: functional; conditions: ATCC 27853, 24 h
[33] = tested on: Pseudomonas aeruginosa; assay: Antimicrobial activity against Pseudomonas aeruginosa PAO200; assay type: functional
How it was run: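 MIC (µg/mL) determined in PAO200, a PAO1-derived MexAB-OprM deletion strain used to assess efflux effects.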

[34] = tested on: Streptococcus pneumoniae; assay: Antibacterial activity against Streptococcus pneumoniae ATCC 49619 after 24 hrs by microtitre broth dilution method; assay type: functional; conditions: ATCC 49619, 24 h
[35] = tested on: Pseudomonas aeruginosa; assay: Antibacterial activity against multidrug-resistant/tobramycin-susceptible Pseudomonas aeruginosa isolate 86141; assay type: functional
[36] = tested on: Enterococcus faecalis; assay: Antibacterial activity against Enterococcus faecalis ATCC 29212 after 24 hrs by microtitre broth dilution method; assay type: functional; conditions: ATCC 29212, 24 h
[37] = tested on: Escherichia coli; assay: Antibacterial activity against gentamicin-resistant Escherichia coli isolate CAN-ICU 61714 after 24 hrs by microtitre broth dilution method; assay type: functional; conditions: isolate CAN-ICU 61714, 24 h
[38] = tested on: Klebsiella pneumoniae; assay: Antibacterial activity against Klebsiella pneumoniae ATCC 13883 after 24 hrs by microtitre broth dilution method; assay type: functional; conditions: ATCC 13883, 24 h
[39] = tested on: Pseudomonas aeruginosa; assay: Antibacterial activity against multidrug-resistant/tobramycin-susceptible Pseudomonas aeruginosa isolate 86067; assay type: functional
[40] = tested on: Staphylococcus epidermidis; assay: Antibacterial activity against methicillin-resistant Staphylococcus epidermidis isolate CAN-ICU 61589 after 24 hrs by microtitre broth dilution method; assay type: functional; conditions: isolate CAN-ICU 61589, 24 h
[41] = tested on: Pseudomonas aeruginosa; assay: Antibacterial activity against multidrug-resistant/tobramycin-susceptible Pseudomonas aeruginosa isolate 79199; assay type: functional
[42] = tested on: Pseudomonas aeruginosa; assay: Antibacterial activity against multidrug-resistant/tobramycin-susceptible Pseudomonas aeruginosa isolate 80621; assay type: functional
[43] = tested on: Staphylococcus epidermidis; assay: Antibacterial activity against methicillin-susceptible Staphylococcus epidermidis isolate CANWARD-2008 81388 after 24 hrs by microtitre broth dilution method; assay type: functional; conditions: isolate CANWARD-2008 81388, 24 h
[44] = tested on: Pseudomonas aeruginosa; assay: Antibacterial activity against multidrug-resistant/tobramycin-susceptible Pseudomonas aeruginosa isolate 92014; assay type: functional
[45] = tested on: Pseudomonas aeruginosa; assay: Antimicrobial activity against Pseudomonas aeruginosa PAO750; assay type: functional; how it was run: as §1
[46] = tested on: Pseudomonas aeruginosa; assay: Induction of cytoplasmic membrane depolarization in Pseudomonas aeruginosa PAO1 by DiSC3(5) dye based fluorescence assay; assay type: functional
[47] = Inhibition of circular DNA translation in Escherichia coli S30 extract after 60 mins by luciferase reporter gene assay
How it was run: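 Translation was run in an E. coli S30 extract with a luciferase read-out. Luminescence is expressed as a percentage of the no-antibiotic control, taken as 100%.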

COc1c(N2C[C@@H]3CCCN[C@@H]3C2)c(F)cc2c(=O)c(C(=O)O)cn(C3CC3)c12 [MOXIFLOXACIN]
MIC [1]: 512 µg/mL (≈ 1280 µM)
MIC [2]: 8 to 16 µg/mL (≈ 19.9 to 39.9 µM)
MIC [3]: 8 µg/mL (≈ 19.9 µM)
MIC [4]: 16 µg/mL (≈ 39.9 µM)
MIC [5]: > 16 µg/mL
MIC [6]: 1 µg/mL (≈ 2.49 µM)
MIC [7]: ≤ 0.25 µg/mL
MIC [8]: 8 µg/mL (≈ 19.9 µM)
Selectivity ratio [9]: 128
MIC [10]: 2 µg/mL (≈ 4.98 µM)
MIC [11]: 16 µg/mL (≈ 39.9 µM)
MIC [12]: 16 µg/mL (≈ 39.9 µM)
MIC [13]: 4 µg/mL (≈ 9.96 µM)
MIC [14]: 128 µg/mL (≈ 319 µM)
MIC [15]: 32 µg/mL (≈ 79.7 µM)
MIC [16]: 16 µg/mL (≈ 39.9 µM)
MIC [17]: 1 µg/mL (≈ 2.49 µM)
Ratio [18]: 16
MIC [19]: ≤ 0.25 µg/mL
MIC [20]: ≤ 0.25 µg/mL
MIC [21]: 128 µg/mL (≈ 319 µM)
IC50 [22]: 2600 nM
MIC [23]: 1 µg/mL (≈ 2.49 µM)
survival at 50 mg/kg [24]: 27%
MIC [25]: 32 to 64 µg/mL (≈ 79.7 to 159 µM)
MIC [26]: 64 to 128 µg/mL (≈ 159 to 319 µM)
survival at 75 mg/kg [27]: 7%
MIC [28]: 16 µg/mL (≈ 39.9 µM)
MIC [29]: > 16 µg/mL
MIC [30]: 32 to 64 µg/mL (≈ 79.7 to 159 µM)
MIC [31]: 16 µg/mL (≈ 39.9 µM)
MIC [32]: 4 µg/mL (≈ 9.96 µM)
MIC [33]: 0.25 µg/mL (≈ 0.623 µM)
MIC [34]: ≤ 0.25 µg/mL
MIC [35]: > 16 µg/mL
MIC [36]: ≤ 0.25 µg/mL
MIC [37]: 0.5 µg/mL (≈ 1.25 µM)
MIC [38]: ≤ 0.25 µg/mL
MIC [39]: 16 µg/mL (≈ 39.9 µM)
MIC [40]: 64 µg/mL (≈ 159 µM)
MIC [41]: > 16 µg/mL
MIC [42]: 8 µg/mL (≈ 19.9 µM)
MIC [43]: ≤ 0.25 µg/mL
MIC [44]: 16 µg/mL (≈ 39.9 µM)
MIC [45]: 0.0078 µg/mL (≈ 0.0194 µM)

NC[C@H]1O[C@H](O[C@H]2[C@H](O)[C@@H](O[C@H]3O[C@H](CO)[C@@H](O)[C@H](N)[C@H]3O)[C@H](N)C[C@@H]2N)[C@H](N)C[C@@H]1O [TOBRAMYCIN]
Activity [46]: Dose-dependent effect
MIC [1]: > 64 µg/mL
MIC [2]: 8 µg/mL (≈ 17.1 µM)
MIC [3]: 1 µg/mL (≈ 2.14 µM)
MIC [4]: 1 µg/mL (≈ 2.14 µM)
MIC [5]: 1 µg/mL (≈ 2.14 µM)
IC50 [47]: 6.2 nM
MIC [6]: 0.5 µg/mL (≈ 1.07 µM)
MIC [7]: ≤ 0.25 µg/mL
MIC [8]: > 64 µg/mL
MIC [10]: 8 µg/mL (≈ 17.1 µM)
MIC [11]: 1 µg/mL (≈ 2.14 µM)
MIC [12]: 4 µg/mL (≈ 8.56 µM)
MIC [13]: > 512 µg/mL
MIC [14]: < 0.5 µg/mL
MIC [15]: 128 µg/mL (≈ 274 µM)
MIC [16]: 16 µg/mL (≈ 34.2 µM)
MIC [17]: 32 µg/mL (≈ 68.4 µM)
Ratio [18]: 512
MIC [19]: 0.5 µg/mL (≈ 1.07 µM)
MIC [20]: ≤ 0.25 µg/mL
MIC [21]: 64 µg/mL (≈ 137 µM)
MIC [23]: 8 µg/mL (≈ 17.1 µM)
survival at 50 mg/kg [24]: 20%
MIC [25]: > 64 µg/mL
MIC [26]: > 64 µg/mL
survival at 75 mg/kg [27]: 0%
MIC [28]: 256 µg/mL (≈ 548 µM)
MIC [29]: 2 µg/mL (≈ 4.28 µM)
MIC [30]: 32 µg/mL (≈ 68.4 µM)
MIC [31]: 1 µg/mL (≈ 2.14 µM)
MIC [32]: 0.5 µg/mL (≈ 1.07 µM)
MIC [34]: 2 µg/mL (≈ 4.28 µM)
MIC [35]: 1 µg/mL (≈ 2.14 µM)
MIC [36]: 8 µg/mL (≈ 17.1 µM)
MIC [37]: 8 µg/mL (≈ 17.1 µM)
MIC [38]: ≤ 0.25 µg/mL
MIC [39]: > 64 µg/mL
MIC [40]: 1 µg/mL (≈ 2.14 µM)
MIC [41]: 2 µg/mL (≈ 4.28 µM)
MIC [42]: 2 µg/mL (≈ 4.28 µM)
MIC [43]: ≤ 0.25 µg/mL
MIC [44]: 1 µg/mL (≈ 2.14 µM)
